Data taken from publication PMC9977173 (Science Advances, 2023).

Tests used:
CD206 = CD206 (Homo sapiens, UniProt P22897); conditions: read-out: Kd of mannose; cited from earlier work
[1] = system: MB49-Luc orthotopic bladder cancer; conditions: mouse, in vivo
[2] = system: CXCR4 (breast and pancreatic cancer); conditions: cited from earlier work
EJ xenograft tumor = assay: Antitumor efficiency in EJ xenograft mice; format: in vivo, mouse; conditions: 18 days; intravenous; PepCXCR4 and bsGP 500 μM, plerixafor 100 μM, 100 μl
Procedure, shortened: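 BALB/c nude mice (6 to 8 weeks, 16 to 18 g) received 5 × 10⁶ EJ cells in 100 µl s.c. in the right flank. Mice were randomised into groups of n = 6. Saline, test compound (500 µM, 100 µl) or plerixafor (100 µM, 100 µl) was given i.v. by tail vein once a day for five doses. Tumor volume was measured by calipers and body weight recorded every other day.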

EJ cells = assay: Cell viability; format: cell-based, human; conditions: 50 μM, 24 hours, CCK-8; n = 3
Procedure, shortened: (§1)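 Cells were seeded at 5 × 10⁴ per well in RPMI 1640 and cultured overnight at 37°C, 5% CO₂. Test compound was added at 10, 20, 50, 100, 200 or 500 µM for 24 h, then CCK-8 for 2 h at 37°C. Absorbance was read at 450 nm against a 690 nm reference. Viability = (A_s − A_b)/(A_c − A_b) × 100% versus saline-treated wells. Run in triplicate.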

RAW264.7 cells = assay: Cell viability; format: cell-based; conditions: 50 μM, 24 hours, CCK-8; n = 3
Procedure, shortened: as §1

[3] = system: pErk and pAkt (CXCR4 downstream) in EJ cells; assay: Western blot of Erk and Akt phosphorylation in EJ cells; format: cell-based, human; conditions: 50 μM, 24 hours
Procedure, shortened: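 EJ cells were lysed in buffer with protease inhibitor and centrifuged 15 min; protein was measured by BCA. 30 µg protein was run on SDS-PAGE and transferred to PVDF. Membranes were blocked 1 to 2 h at room temperature in 5% nonfat milk, 0.1% Tween 20, 10 mM TBS. Primary antibody was applied overnight at 4°C, then secondary for 1 to 2 h at room temperature. Detection was by chemiluminescence.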

orthotopic bladder tumor = format: in vivo, mouse; conditions: 500 μM, 100 μl, intravesical instillation
Procedure, shortened: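 Once bladder tumor growth was confirmed, test compound (500 µM, 100 µl) was instilled intravesically and kept in the bladder for 60 min. Whole-body fluorescence was scanned with IVIS at 1, 4, 8, 12, 24, 48 and 72 h. The bladder was exteriorised and imaged ex vivo at 1 h after infusion.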

[4] = system: CD86^+ and CD206^+ TAMs, CD4^+ and CD8^+ T cells; assay: Multiplex immunofluorescence of whole tumor slices; format: in vivo, mouse; conditions: MB49-Luc, C57BL/6, 500 μM, 100 μl, every other day, five times

CD206, sequence (P22897 19-1456, species assumed): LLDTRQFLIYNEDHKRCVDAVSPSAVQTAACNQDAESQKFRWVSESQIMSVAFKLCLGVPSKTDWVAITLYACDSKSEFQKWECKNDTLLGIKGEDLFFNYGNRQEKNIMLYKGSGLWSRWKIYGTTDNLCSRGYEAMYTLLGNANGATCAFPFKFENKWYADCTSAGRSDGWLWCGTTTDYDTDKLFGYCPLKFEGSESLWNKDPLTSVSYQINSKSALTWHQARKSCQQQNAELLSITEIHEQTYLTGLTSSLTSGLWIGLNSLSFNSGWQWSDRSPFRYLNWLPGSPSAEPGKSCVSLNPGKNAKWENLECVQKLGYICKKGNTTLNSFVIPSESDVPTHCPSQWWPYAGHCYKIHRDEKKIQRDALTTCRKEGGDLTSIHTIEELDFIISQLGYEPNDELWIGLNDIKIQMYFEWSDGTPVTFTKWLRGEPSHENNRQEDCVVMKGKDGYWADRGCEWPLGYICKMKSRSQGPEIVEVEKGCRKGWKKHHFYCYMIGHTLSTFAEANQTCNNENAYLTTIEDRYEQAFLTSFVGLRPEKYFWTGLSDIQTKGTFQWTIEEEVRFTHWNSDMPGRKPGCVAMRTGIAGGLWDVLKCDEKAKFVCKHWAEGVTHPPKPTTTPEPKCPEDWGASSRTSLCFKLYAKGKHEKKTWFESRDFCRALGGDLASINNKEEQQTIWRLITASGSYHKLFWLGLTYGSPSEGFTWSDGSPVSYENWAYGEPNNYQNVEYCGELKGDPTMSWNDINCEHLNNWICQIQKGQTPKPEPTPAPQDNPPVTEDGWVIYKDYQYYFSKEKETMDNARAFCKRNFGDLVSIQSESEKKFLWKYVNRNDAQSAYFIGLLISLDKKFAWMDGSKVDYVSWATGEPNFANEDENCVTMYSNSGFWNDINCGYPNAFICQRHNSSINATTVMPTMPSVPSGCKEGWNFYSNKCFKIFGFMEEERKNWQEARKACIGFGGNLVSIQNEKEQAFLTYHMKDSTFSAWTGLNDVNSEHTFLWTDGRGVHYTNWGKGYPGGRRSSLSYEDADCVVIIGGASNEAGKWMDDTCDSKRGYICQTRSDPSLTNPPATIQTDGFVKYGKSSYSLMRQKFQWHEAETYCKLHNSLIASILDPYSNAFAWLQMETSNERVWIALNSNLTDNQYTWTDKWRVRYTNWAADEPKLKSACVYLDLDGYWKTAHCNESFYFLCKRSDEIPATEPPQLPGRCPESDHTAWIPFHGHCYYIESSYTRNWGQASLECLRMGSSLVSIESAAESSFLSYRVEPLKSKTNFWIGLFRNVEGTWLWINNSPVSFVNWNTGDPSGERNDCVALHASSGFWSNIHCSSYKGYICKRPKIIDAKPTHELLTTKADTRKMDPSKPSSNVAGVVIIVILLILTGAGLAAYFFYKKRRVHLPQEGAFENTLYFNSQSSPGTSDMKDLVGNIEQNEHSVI

Compound	Kd (CD206) [µM]	recurrence rate [1] [%]	survival rate at 60 days [1] [%]	effect on tumor apoptosis, metastasis and intratumoral Tregs [2]	tumor growth inhibition rate, EJ xenograft (EJ xenograft tumor) [%]	effect on viability of EJ cells (EJ cells)	effect on viability of RAW264.7 cells (RAW264.7 cells)	phosphorylation of Erk and Akt [3]	fluorescence signal at the tumor site (orthotopic bladder tumor)	CD4^+ T cells in whole tumor slice ([4]; saline 1.74%) [%]	tumor-infiltrating CD8^+ T cells in whole tumor slice ([4]; saline 3.43%) [%]
OC[C@H]1OC(O)[C@@H](O)[C@@H](O)[C@@H]1O (stereo partly drawn) [mannose]	~1000										
c1cc(CN2CCCNCCNCCCNCC2)ccc1CN1CCCNCCNCCCNCC1 [plerixafor]		100	0	substantially promote tumor apoptosis, reduce tumor metastasis, and selectively decrease intratumoral Tregs	32						
LGASWHRPDK [PepCXCR4]					19	no substantial impact	no substantial impact	did not substantially alter	evident fluorescence signals	2.37	4.04
